These results are taken from PubChem BioAssay.

Calls of active or inactive are those of the source.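 Rule for the calls, unless noted: active = fluorescence slope higher than the sample average by over 3 SD (cut at about -0.22 in these data, passing the limit was not always enough); inactive = the rest.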

Assay [1] in a line: inhibitors of TNFa-induced NFkB p65 translocation, primary screen, imaging, HUVEC, MLSMR starter and 10KST1 sets (AID 438;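 active = inhibition above 20% together with a positive visual image hit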;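 note: compound added about 3h40 before a 20 min TNFalpha stimulation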;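 for inhibition: signal is the nuclear over cytoplasmic p65 intensity ratio per well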). The conditions noted are these: HUVEC TNFa-induced p65 nuclear translocation; cell count: measured here: nuclei count (cytotoxicity indicator), at 2.08 µM; inhibition: at 2 µM, stronger effect = higher value, 0% TNFa-plus-vehicle, 100% no-TNFa wells.
Assay [2] in a line: reduction of polyQ htt aggregates in cells – imaging, exon1htt(103Q)mCFP cells, high-content imaging, primary screen (AID 483;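 active = visual image review flags a hit and inhibition of aggregation exceeds 20%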;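 note: compound exposure lasted 3 days before fixation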;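 for nuclei count: percent of the per-plate median nuclei count of sample wells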). The settings on record: exon1htt(103Q)mCFP cell line, aggregate imaging, at 2 µM; inhibition of aggregation: stronger effect = higher value; nuclei count: measured here: cell count, toxicity.
The nature of assay [3]: endothelial E-selectin expression blockers – imaging, HUVEC, immunofluorescence, MLSMR starter and 10KST1 sets, primary screen (AID 487;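 active = visually confirmed hit in the image check and inhibition above 20%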;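 for inhibition: signal is fraction of cell area covered by stained E-selectin grains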;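 for nuclei count: 100% = median nuclei count of all wells on the same plate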). The settings on record: HUVEC TNFalpha-induced E-selectin immunofluorescence imaging, at 2 µM; inhibition: stronger effect = higher value; nuclei count: measured here: cell number, toxicity.
The target in assay [4] is Voltage-gated potassium channel subunit beta-2 (Rattus norvegicus) (UniProt P62483). Briefly: inhibitors of rat Kvbeta2 reductase activity – biochemical, NADPH fluorescence, primary screen (AID 622).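 Note: slope of raw intensity against log time taken from 70 to 1610 s.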 The settings on record: recombinant KvBeta, 4-cyanobenzaldehyde reduction, at 10 µM, stronger effect = higher value.
For assay [5] the target is unchanged. As to the kind of experiment: enhancers of rat Kvbeta2 NADPH turnover – biochemical, NADPH fluorescence, primary screen (AID 623;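 active = NADPH fluorescence slope more negative than the mean of all samples by about 3 SD, 99.7% confidence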;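 note: fluorescence intensity change per second fitted from 20 to 320 s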). The settings on record: Recombinant KvBeta, NADPH fluorescence decrease slope, 10 min; at 10 µM; stronger effect = lower value.
For assay [6], the target named is Muscarinic acetylcholine receptor M4 (Homo sapiens) (UniProt P08173). As to the kind of experiment: M4-linked GIRK flux change, two-sided – cell-based, HEK293 M4/GIRK, thallium flux, BTC-AM, M4 allosteric agonist project, primary screen (AID 625;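 active = fluorescence slope after compound addition differing from the mean of all tested samples at 99.7% confidence, mostly higher but some lower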;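 note: thallium influx through GIRK channels coupled to M4 in HEK293 cells with BTC-AM dye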). The conditions noted are these: at 10 µM, actives lie on both sides. In a few lines: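 assay system = HEK293 cells with M4 receptor and GIRK channels | medium = pH 7.3 thallium assay buffer | doses = 10 µM final, single point | timing = cells overnight at 37 °C, BTC-AM loading 1 h, reads 2 min total | signal = BTC-AM fluorescence, 1 Hz kinetic reads | read-out = post-addition slope, 15–24 s, of baseline-normalized fluorescence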

Assay [7] is described as follows: blockers of RIG-like receptor reporter activation – cell-based, Sendai virus stimulus, luciferase, 10K MLSCN set, TLR/RLR signaling modifier project, primary screen (AID 602276;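 active = inhibition at or above 50% at 10 µM; inactive = inhibition below 50%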;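 note: firefly luciferase from ISG56 promoter only with Renilla not read in this screen; 0% = Sendai virus plus DMSO and 100% = medium plus DMSO without virus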). The conditions noted are these: HEK293 RL24 IRF3 luciferase reporter, at 10 µM, stronger effect = higher value. Background: In a reporter assay the amount or activity of a reporter protein is the signal.

The nature of assay [8]: TLR3 IRF3 reporter activation blockers – cell-based, poly I:C stimulus, luciferase, 10K MLSCN set, primary screen (AID 602277;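 active = inhibition of the reporter signal at or above 50%; inactive = inhibition below 50%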). The settings on record: HEK293-TLR3 RL24 IRF3 luciferase reporter, at 10 µM, stronger effect = higher value.

Muscarinic acetylcholine receptor M4 (Homo sapiens), sequence (P08173 whole entry, looked up): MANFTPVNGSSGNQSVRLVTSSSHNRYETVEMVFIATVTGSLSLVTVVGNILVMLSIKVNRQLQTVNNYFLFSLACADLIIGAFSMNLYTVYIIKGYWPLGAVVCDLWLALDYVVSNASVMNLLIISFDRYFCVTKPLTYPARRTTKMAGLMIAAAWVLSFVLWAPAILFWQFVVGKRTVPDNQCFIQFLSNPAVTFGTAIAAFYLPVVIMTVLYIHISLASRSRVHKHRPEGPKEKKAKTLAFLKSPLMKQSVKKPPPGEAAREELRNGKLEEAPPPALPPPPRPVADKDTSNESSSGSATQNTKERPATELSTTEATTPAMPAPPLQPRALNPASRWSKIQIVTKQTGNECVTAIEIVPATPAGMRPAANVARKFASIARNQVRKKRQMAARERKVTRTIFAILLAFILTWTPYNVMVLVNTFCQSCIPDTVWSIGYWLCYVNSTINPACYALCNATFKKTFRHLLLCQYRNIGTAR
Voltage-gated potassium channel subunit beta-2 (Rattus norvegicus), sequence (P62483 whole entry, looked up): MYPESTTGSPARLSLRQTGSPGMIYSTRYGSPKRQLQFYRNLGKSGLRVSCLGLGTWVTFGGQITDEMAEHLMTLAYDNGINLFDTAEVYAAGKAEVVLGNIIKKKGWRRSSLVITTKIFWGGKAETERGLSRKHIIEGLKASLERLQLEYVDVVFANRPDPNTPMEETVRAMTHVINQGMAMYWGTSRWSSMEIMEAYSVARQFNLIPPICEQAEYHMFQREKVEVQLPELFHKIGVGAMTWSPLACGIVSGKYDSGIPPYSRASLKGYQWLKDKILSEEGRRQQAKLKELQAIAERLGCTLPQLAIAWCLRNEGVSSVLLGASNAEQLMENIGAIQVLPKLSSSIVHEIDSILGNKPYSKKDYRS

Consider `O=C(OCc1cccs1)c1ccccc1NS(=O)(=O)c1ccc2c(c1)OCCO2`, for which the cell count in assay [1] is 709. Moreover, the inhibition in assay [1] was -6.7% (inactive); in assay [3], 9.5% (inactive); in assay [7] it was 3.25% (inactive); in assay [8], -18.1% (inactive). Moreover, the inhibition of aggregation in assay [2] is 10.3% (inactive). Further, the nuclei count in assay [2] worked out at 84.5%; in assay [3], 108%. In addition, the fluorescence slope in assay [4] is -0.626 (inactive); in assay [6], 0.00639 (inactive). In assay [5], the NADPH fluorescence slope was -2.4e-05 (inactive).
As to `O=C1CSC(c2cccc(F)c2)N1c1ccccc1F` (centres undefined), the cell count in assay [1] came out at 650. Moreover, the inhibition was -15.7% (inactive) in assay [1], -120% (inactive) in assay [3], 15% (inactive) in assay [7] and 18.1% (inactive) in assay [8]. The inhibition of aggregation in assay [2] was 36.5% (inactive). Besides, the nuclei count came out at 118% in assay [2] and 100% in assay [3]. Also, the fluorescence slope is -0.614 (inactive) in assay [4] and 0.00376 (inactive) in assay [6]. Also, the NADPH fluorescence slope in assay [5] was 6.1e-06 (inactive).
With `CCOc1ccc(C(=O)Cc2ccc3oc(C(=O)O)cc3c2)c(O)c1`, in assay [1], the cell count came out at 580. Also, the inhibition in assay [1] was 10.2% (inactive); in assay [3], -3.3% (inactive); in assay [7], 16.4% (inactive); in assay [8], 22.3% (inactive). For the same compound, the inhibition of aggregation in assay [2] was 4.1% (inactive). Moreover, the values for the nuclei count in assay [2] and in assay [3] were 63.8% and 97.5%, respectively. Also, the fluorescence slope was -0.522 (inactive) in assay [4] and 0.00668 (inactive) in assay [6]. In addition, the NADPH fluorescence slope in assay [5] was -4.9e-05 (inactive).
For `COc1cccc(CC(NC(C)=O)C(=O)NC2CCN(c3c4c(nc5ncnn35)CCC4)CC2)c1` (centres undefined), the cell count in assay [1] was 767. In addition, the inhibition in assay [1] is -6.8% (inactive); in assay [3] it was -37.8% (inactive); in assay [7], 17.1% (inactive); in assay [8], 22.9% (inactive). For the same compound, in assay [2], the inhibition of aggregation was -4.2% (inactive). Further, the nuclei count is 114% in assay [2] and 140% in assay [3]. Also, the fluorescence slope in assay [4] is -0.464 (inactive); in assay [6], 0.00506 (inactive). In assay [5], the NADPH fluorescence slope was -5.8e-05 (inactive).
As for `CCOC(=O)C1=C(C)Nc2ncnn2C1c1ccccc1F` (centres undefined), the cell count in assay [1] turned out to be 469. Besides, the inhibition in assay [1] is -5.9% (inactive); in assay [3] it was -49.3% (inactive); in assay [7] it was -5.35% (inactive); in assay [8], -2.56% (inactive). Besides, in assay [2], the inhibition of aggregation was -7.1% (inactive). Also, the values for the nuclei count in assay [2] and in assay [3] were 81.7% and 102%, respectively. Also, the fluorescence slope in assay [4] is -0.559 (inactive); in assay [6], 0.00641 (inactive). Also, the NADPH fluorescence slope in assay [5] was -1.9e-05 (inactive).
Consider `CCC(=O)NC1(C(F)(F)F)C(=O)NC(C)=C1C#N` (centres undefined), for which the cell count in assay [1] worked out at 382. The inhibition is 3.6% (inactive) in assay [1], -18.8% (inactive) in assay [3], 14.9% (inactive) in assay [7] and 25.3% (inactive) in assay [8]. Also, the inhibition of aggregation in assay [2] was 11.2% (inactive). Also, the nuclei count came to 98.2% in assay [2] and 105% in assay [3]. For the same compound, the fluorescence slope is -0.445 (inactive) in assay [4] and 0.00561 (inactive) in assay [6]. In addition, the NADPH fluorescence slope in assay [5] is 4.4e-05 (inactive).
For `COCc1[nH]nc2c1C(C1C=CCCC1)C(C#N)=C(N)O2` (centres undefined), in assay [1], the cell count worked out at 463. In addition, the inhibition in assay [1] was 5.7% (inactive); in assay [3] it was -76.2% (inactive); in assay [7], 16.7% (inactive); in assay [8] it was 31.6% (inactive). The inhibition of aggregation in assay [2] is -1.8% (inactive). The values for the nuclei count in assay [2] and in assay [3] were 110% and 120%, respectively. For the same compound, the fluorescence slope in assay [4] was -0.464 (inactive); in assay [6], 0.00521 (inactive). Moreover, in assay [5], the NADPH fluorescence slope was -6.2e-05 (inactive).
For the compound `O=C(Cc1c(O)c2ccccc2[nH]c1=O)NCc1ccc(F)cc1`, the cell count in assay [1] stood at 251. Moreover, the inhibition in assay [1] was 4.3% (inactive); in assay [3] it was -25.6% (inactive); in assay [7], 20.7% (inactive); in assay [8], 24.8% (inactive). Also, the inhibition of aggregation in assay [2] was 18.1% (inactive). Besides, the values for the nuclei count in assay [2] and in assay [3] were 61.3% and 115%, respectively. For the same compound, the fluorescence slope in assay [4] was -0.544 (inactive); in assay [6], 0.00681 (inactive). The NADPH fluorescence slope in assay [5] is -2e-05 (inactive).
`COC(=O)c1ccccc1S(=O)(=O)N(Cc1cc2cc3c(cc2[nH]c1=O)OCO3)C1CCCCC1`: the cell count in assay [1] amounted to 532. In addition, the inhibition was -3.6% (inactive) in assay [1], -71.1% (inactive) in assay [3], -3.7% (inactive) in assay [7] and -14.5% (inactive) in assay [8]. Besides, the inhibition of aggregation in assay [2] is -4.8% (inactive). Besides, the nuclei count worked out at 134% in assay [2] and 161% in assay [3]. Besides, the fluorescence slope is -0.487 (inactive) in assay [4] and 0.00583 (inactive) in assay [6]. In addition, the NADPH fluorescence slope in assay [5] was -9.9e-05 (inactive).
Take `COC(=O)c1[nH]c2c(c1C)C(=O)CC(c1cccs1)C2` (centres undefined): the cell count in assay [1] worked out at 315. The inhibition in assay [1] is 4.5% (inactive); in assay [3], -126% (inactive); in assay [7], 34.9% (inactive); in assay [8], 79.5% (active). For the same compound, the inhibition of aggregation in assay [2] was -123% (inactive). For the same compound, the values for the nuclei count in assay [2] and in assay [3] were 2% and 134%, respectively. The fluorescence slope in assay [4] is -0.473 (inactive); in assay [6], 0.00476 (inactive). In assay [5], the NADPH fluorescence slope is -2.2e-05 (inactive).
Regarding `CCN(CC)CCNC(=O)C1CCN(S(=O)(=O)N2CCCCC2)CC1`, the cell count in assay [1] came to 634. Further, the inhibition in assay [1] is 2.6% (inactive); in assay [3] it was -41.5% (inactive); in assay [7], 11.3% (inactive); in assay [8], 15.8% (inactive). Moreover, the inhibition of aggregation in assay [2] was -30.2% (inactive). Moreover, the nuclei count in assay [2] worked out at 48.9%; in assay [3], 109%. Moreover, the fluorescence slope in assay [4] was -0.412 (inactive); in assay [6], 0.00434 (inactive). Moreover, in assay [5], the NADPH fluorescence slope was 2.2e-05 (inactive).
Regarding `O=C1CS/C(=N\C(=O)N2c3ccccc3Sc3ccccc32)N1`, in assay [1], the cell count turned out to be 373. The inhibition in assay [1] is 8% (inactive); in assay [3], -22.3% (inactive); in assay [7], 12% (inactive); in assay [8], 27.5% (inactive). In addition, the inhibition of aggregation in assay [2] was 28.4% (inactive). The nuclei count in assay [2] was determined as 87.6%; in assay [3], 128%. Moreover, the fluorescence slope was -0.523 (inactive) in assay [4] and 0.00677 (inactive) in assay [6]. Moreover, the NADPH fluorescence slope in assay [5] was -5.6e-05 (inactive).
Regarding `CCCOc1ccc(-c2nnn(CC(=O)Nc3cccc(C(=O)OC)c3)n2)cc1`, the cell count in assay [1] was 380. Further, the inhibition in assay [1] was -2.1% (inactive); in assay [3], -27.4% (inactive); in assay [7], 11.3% (inactive); in assay [8], -4.78% (inactive). In addition, the inhibition of aggregation in assay [2] was -8.7% (inactive). In addition, the figures for the nuclei count in assay [2] and in assay [3] were 109% and 112%, respectively. For the same compound, the fluorescence slope in assay [4] is -0.503 (inactive); in assay [6] it was 0.00964 (inactive). Further, in assay [5], the NADPH fluorescence slope was 0.000154 (inactive).
As to `CC(=O)NCC(=O)OC(C)C(=O)Nc1ccc(C(C)=O)cc1` (centres undefined), in assay [1], the cell count amounted to 413. For the same compound, the inhibition was -12.7% (inactive) in assay [1], -12.6% (inactive) in assay [3], -0.376% (inactive) in assay [7] and 0.897% (inactive) in assay [8]. For the same compound, the inhibition of aggregation in assay [2] was 6.4% (inactive). Further, the nuclei count was determined as 116% in assay [2] and 115% in assay [3]. Moreover, the fluorescence slope in assay [4] is -0.591 (inactive); in assay [6], 0.0073 (inactive). Besides, the NADPH fluorescence slope in assay [5] was -4.9e-05 (inactive).

What is called inhibition is the relative decrease from the control value, in per cent.
